Assay outcomes from PubChem.
Hits are enriched below; roughly 3.7% of the tested compounds scored in any of these assays.
KCNQ1 pot = potentiates or activates the human KCNQ1 potassium channel; P51787; CHO-K1 KCNQ1, thallium flux FluxOR fluorescence; active compounds read high; B-score at 10 µM; hit rate 0.35% among 310,000; AID 2648;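 active means fluorescence ratio B-score, a plate-corrected score, at least three library SD, with initial intensity B-score within 5 SD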
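Assay system: stable KCNQ1 CHO-K1 line; medium: assay buffer, equal DMSO in all wells; timing: 90 min dye loading and 20 min compound exposure, both at room temperature; technique: kinetic FluxOR thallium fluorescence, 10-s 1-Hz baseline, 110-s post-stimulus read; read-out basis: B score of baseline-normalized fluorescence ratio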
KCNQ1 inh = blocks the human KCNQ1 potassium channel; hit rate 1.3% among 310,000; AID 2642; B-score at 10 µM; CHO-K1 KCNQ1, FluxOR thallium flux fluorescence; active compounds read high; P51787;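 active means compounds whose thallium flux B-score, printed positive for inhibition, exceeds three library SD while starting fluorescence stays within three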;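 further: channel opened by potassium depolarization with thallium stimulus after 20 min compound exposure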
KCNK9 inh = human KCNK9 channel inhibition; HEK293 KCNK9, FluxOR thallium flux fluorescence; active compounds read low; B-score at 10 µM; hit rate 1.2% among 310,000; AID 488922;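 active means ratio B-score over 3 SD below the library mean, with starting fluorescence within 5 SD of its mean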;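 further: negative B-score means less thallium flux so channel inhibition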
hERG protect = compounds protecting human hERG from proarrhythmic drug block; hit rate 0.51% among 310,000; activation (rescue from dofetilide block), less the hit threshold, % at 10 µM; AID 1511; CHO-hERG, FluxOR thallium flux, dofetilide IC70 present;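 active means activation above the mean of controls blocked by dofetilide plus 5 SD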;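 further: thallium influx through hERG after potassium depolarization seen as dye fluorescence rise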
KCNK3 inh = human KCNK3 channel inhibition, primary screen; hit rate 0.84% among 340,000; CHO-KCNK3 thallium flux, FluxOR fluorescence; active compounds read low; O14649; B-score at 10 µM;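 active means B-score under library mean minus 4 SD, starting fluorescence ratio at most library mean plus 5 SD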;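 further: more negative B-score means stronger inhibition of thallium flux through KCNK3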
Kir21 block = Kir2.1 (mouse) channel inhibition; AID 1672; hit rate 0.85% among 310,000; B-score at 10 µM; P35561; HEK293-Kir2.1, FluxOR thallium flux fluorescence; active compounds read low;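 active means fluorescence ratio B-score at or below minus 3 SD of library scores, with starting-brightness B-score within 2 SD, cut at about -4.2 in these data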;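 further: channel flux triggered by added potassium and thallium sulfate stimulus; B-score of peak minus minimum fluorescence over baseline after thallium stimulus; more negative B-score means stronger Kir2.1 block with less thallium influx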
KCNQ1 inh valid = confirmation of human KCNQ1 potassium channel inhibitors | shares compounds with KCNQ1 inh | inhibition, % at 10 µM | hit rate 93% among 1,600 | AID 588353 | KCNQ1 cell line, FluxOR thallium flux fluorescence;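 active means primary screen active, with duplicate mean exceeding buffer control mean plus 3 SD of buffer wells, cut at about 28% in these data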;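 further: 0% = buffer control ratio and 100% = XE991 inhibitor control ratio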
CHO KCNQ1 ctr = activity in parental CHO cells lacking KCNQ1. shares compounds with KCNQ1 inh. parental CHO-K1, FluxOR thallium flux fluorescence ratio; active compounds read low; zero means no signal rise above baseline. fluorescence ratio (Tl flux) at 10 µM. hit rate 21% among 1,600;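 active means mean of duplicate thallium-flux fluorescence ratios in parental host cells more than 5 SD below the buffer control mean, cut at about 0.38 in these data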;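 further: ratio is peak minus minimum fluorescence divided by baseline fluorescence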
KCNQ1 ephys val = confirmation of human KCNQ1 potassium channel inhibitors by electrophysiology. shares compounds with KCNQ1 inh. hit rate 20% among 490. KCNQ1-CHO cells, automated patch clamp current. AID 624120. calls only at 10 µM;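 active means KCNQ1 current drop exceeding 3 SD of negative control wells, seen in both duplicate runs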;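 further: steady state current during a 2 s step from -80 to +40 mV; negative values mean current inhibition and positive values mean potentiation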
KCNQ2 inh = KCNQ1 inhibitor that also blocks rat KCNQ2 channel; KCNQ2 cells, FluxOR thallium flux fluorescence; inhibition, % at 10 µM; shares compounds with KCNQ1 inh; hit rate 71% among 1,600; AID 651746;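 active means mean percent inhibition of the KCNQ2 thallium signal more than 5 SD above the buffer-only control wells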;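 further: KCNQ2 expressed in CHO cells; 0% = buffer control wells and 100% = XE-991 inhibitor control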
Target sequence (O88943 whole entry, looked up): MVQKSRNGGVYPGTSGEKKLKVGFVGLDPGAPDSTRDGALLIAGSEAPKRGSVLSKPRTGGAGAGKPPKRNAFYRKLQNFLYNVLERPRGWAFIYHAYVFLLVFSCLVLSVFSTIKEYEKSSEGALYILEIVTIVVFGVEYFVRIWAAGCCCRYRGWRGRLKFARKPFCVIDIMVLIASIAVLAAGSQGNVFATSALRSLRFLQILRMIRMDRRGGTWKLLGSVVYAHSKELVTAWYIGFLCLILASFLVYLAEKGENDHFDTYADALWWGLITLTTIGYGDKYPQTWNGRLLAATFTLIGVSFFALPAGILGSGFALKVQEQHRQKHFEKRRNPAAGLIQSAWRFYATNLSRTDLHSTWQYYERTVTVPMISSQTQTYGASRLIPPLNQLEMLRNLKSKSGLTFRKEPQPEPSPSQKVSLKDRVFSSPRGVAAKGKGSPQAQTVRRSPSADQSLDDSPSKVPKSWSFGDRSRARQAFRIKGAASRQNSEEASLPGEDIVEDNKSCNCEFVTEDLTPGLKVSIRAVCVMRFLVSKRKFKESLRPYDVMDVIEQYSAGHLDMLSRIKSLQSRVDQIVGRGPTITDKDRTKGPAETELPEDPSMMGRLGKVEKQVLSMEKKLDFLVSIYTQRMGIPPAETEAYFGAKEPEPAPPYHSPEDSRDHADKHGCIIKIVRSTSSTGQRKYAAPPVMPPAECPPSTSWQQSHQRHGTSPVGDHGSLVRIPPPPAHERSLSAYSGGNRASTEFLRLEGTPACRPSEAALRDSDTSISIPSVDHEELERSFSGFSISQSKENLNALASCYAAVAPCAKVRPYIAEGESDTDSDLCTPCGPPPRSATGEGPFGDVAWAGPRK
KCNQ1-KCNE1 inh = selectivity of KCNQ1 inhibitors: inhibition of human KCNQ1/KCNE1 channel; shares compounds with KCNQ1 inh; hit rate 77% among 1,600; AID 652147; inhibition, % at 10 µM; KCNQ1/KCNE1 cells, FluxOR thallium flux fluorescence;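 active means mean percent inhibition of duplicate wells above the buffer-only control mean plus 3 SD of those controls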;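 further: 0% = buffer only wells and 100% = XE-991 inhibitor control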
* marks the source's active call; other numbers are inactive results; i = inactive; nt = no result given; + = active, no number.

SMILES	KCNQ1 pot	KCNQ1 inh	KCNK9 inh	hERG protect	KCNK3 inh	Kir21 block	KCNQ1 inh valid	CHO KCNQ1 ctr	KCNQ2 inh	KCNQ1-KCNE1 inh	others
CCC(C(=O)OCC(=O)Nc1cc(Cl)cc(Cl)c1)c1ccccc1 (stereo unspecified)	i	11*	i	-3	i	0.03	114*	0.34*	114%*	52%*
CN(C)CCNC(=O)c1ccc(Sc2ccc(Br)cc2)c([N+](=O)[O-])c1	i	15*	i	-20	i	-1.7	0	0.5	i	i
CCCC1/C(=N/O)CC(c2ccccc2)NC1c1ccccc1 (stereo unspecified)	i	i	i	-9	i	-1.2	nt	nt	nt	nt
COc1ccc2c(c1OC)OCC2C (stereo unspecified)	nt	nt	nt	nt	i	nt	nt	nt	nt	nt
S=C(NCc1ccncc1)Nc1ccc(Cl)c(Cl)c1	i	6*	i	-13	i	0.15	33*	0.58	i	i
COc1ccc(OC)c(NC(=O)C(=O)N/N=C(\C)CC(=O)Nc2ccc(Cl)cn2)c1	i	i	i	-9	i	0.36	nt	nt	nt	nt
Cc1ccc(C(=O)O)cc1NS(=O)(=O)c1ccc2c(c1)oc(=O)n2C	i	i	i	-4	i	2	nt	nt	nt	nt
Cc1csc(NC(=O)c2sc3nc(-c4cccs4)ccc3c2N)n1	i	16*	i	-9	nt	-0.51	124*	0.24*	i	i
Cn1nc(C(F)(F)F)c2cc(C(=O)Nc3ccc(C(F)(F)F)cc3)sc21	i	i	i	-1	i	0.13	nt	nt	nt	nt
Cc1[nH]c(C)c(S(=O)(=O)N2CCN(c3ccc(Cl)cc3)CC2)c1C(=O)N1CCCC1	i	i	i	-6	i	1.5	nt	nt	nt	nt
Cc1cc(=O)[nH]c(SCC(=O)/C=C2\N(C)c3ccccc3C2(C)C)n1	i	11*	i	-22	i	-0.97	106*	0.48	88%*	79%*	KCNQ1 ephys val=i
CCCn1c2c(c(O)c(C(=O)Nc3ccc(OC)cc3)c1=O)CCCC2	i	7*	i	-8	i	0.11	94*	0.44	78%*	104%*	KCNQ1 ephys val=i
Cc1cccc(NC(=O)c2cc3n(n2)C(C(F)(F)F)CC(c2ccc4c(c2)OCO4)N3)c1 (stereo unspecified)	i	8*	i	-12	i	3	126*	0.4	104%*	94%*	KCNQ1 ephys val=i
O=C(NC1CCSc2ccccc21)c1cccc(Br)c1 (stereo unspecified)	i	7*	i	-6	i	-0.14	32*	0.55	83%*	34%*
COC(=O)COc1cc(OCC(=O)OC)c2c(-c3ccccc3)cc(=O)oc2c1	i	i	i	-9	i	-1.3	nt	nt	nt	nt
CN(Cc1nc2ccccc2c(=O)[nH]1)C(=O)COc1ccccc1Cc1ccccc1	nt	nt	nt	nt	i	nt	nt	nt	nt	nt
CC1CC(C(=O)Nc2ccccc2)C(=O)O1 (stereo unspecified)	i	i	i	-5	i	0.39	nt	nt	nt	nt
O=C(/C=C1\NC2(CCCC2)Cc2ccccc21)C(=O)N/N=C/c1ccccc1O	i	i	i	-12	i	-1.2	nt	nt	nt	nt
S=C(NCc1ccccc1)NCc1cccc(Cl)c1	i	i	i	-15	i	-3.1	nt	nt	nt	nt
Cc1cccc(Cn2c(C(C)(C)C)cc3cccnc32)c1	i	8*	i	-10	i	-5.1*	64*	0.45	67%*	i
COc1cc(NC(=O)c2ccno2)cc(C(=O)Nc2cccc(C(F)(F)F)c2)c1	i	9*	i	-17	i	1.2	110*	0.35*	100%*	163%*
O=C(Nc1nc(-c2ccccc2)cs1)C1CCCCN1S(=O)(=O)c1ccc(Cl)cc1 (stereo unspecified)	i	10*	i	-14	i	-1.2	90*	0.46	93%*	131%*	KCNQ1 ephys val=i
COc1ccc(-c2cc(-c3ccccc3)nc(NN)n2)cc1OC	i	i	i	-10	i	-1.7	nt	nt	nt	nt
Cn1cccc1/C=N/NC(=O)CSc1nc2ccccc2[nH]1	i	i	i	-7	i	2.3	nt	nt	nt	nt
CCCCc1cc(=O)oc2c(C)c(OCC(=O)N3CCC(C(=O)O)(c4ccccc4)CC3)ccc12	i	i	i	-9	i	-0.17	nt	nt	nt	nt
SMILES	KCNQ1 pot	KCNQ1 inh	KCNK9 inh	hERG protect	KCNK3 inh	Kir21 block	KCNQ1 inh valid	CHO KCNQ1 ctr	KCNQ2 inh	KCNQ1-KCNE1 inh	others
COCC(=O)N1CCC(Oc2ccc(C(=O)N3C[C@H]4CC[C@H]3C4)cc2)CC1	i	i	i	-13	i	1.6	nt	nt	nt	nt
Fc1ccc2nc(C(F)(F)F)cc(N3CCOCC3)c2c1	i	i	i	-7	i	0.85	nt	nt	nt	nt
CCOc1ccc(-n2c(=S)sc3c(=O)[nH]c(SCC(=O)C(C)(C)C)nc32)cc1	i	6*	i	-6	i	1.5	92*	0.47	i	60%*	KCNQ1 ephys val=+
COc1cccc(-c2csc(N3CCN(C(=O)NC45CC6CC(CC(C6)C4)C5)CC3)n2)c1	i	8*	i	-11	i	0	102*	0.43	106%*	136%*
CCCCNc1c2c3c(cccc3n(C)c1=O)C(=O)c1ccccc1-2	i	29*	i	-38	i	-12	+	0.013*	i	i
COc1ccc(N2C(=O)C(Cl)=C(NCc3ccccc3)C2=O)cc1	i	i	i	-7	i	-0.01	nt	nt	nt	nt
O=C(Nc1cccc(Cl)c1)Nc1ccc2nccnc2c1	i	7*	i	-8	i	-0.02	98*	0.43	92%*	100%*	KCNQ1 ephys val=i
CCOC(=O)C1(CCc2ccccc2)CCN(Cc2ccc(C(=O)OC)cc2)CC1	i	i	i	-15	i	1.5	nt	nt	nt	nt
COC(=O)[C@H](Cc1ccccc1)NS(=O)(=O)c1ccc(F)cc1Br	nt	nt	nt	nt	i	nt	nt	nt	nt	nt
CC(C)=CCC/C(C)=C/CNC(=O)C[C@H]1C[C@H](C(=O)N(C(C)C)C(C)C)[C@@]2(C)c3[nH]c4cc(CCC(=O)N(C)C)ccc4c3CCN2C1=O	nt	nt	nt	nt	i	nt	nt	nt	nt	nt
COc1nc(-c2ccccc2)cc(-c2ccc(OC)c(OC)c2)n1	i	7*	i	-17	i	0.57	119*	0.39	110%*	131%*	KCNQ1 ephys val=i
Cc1ccc(F)c(CNC(=O)C2CCC(=O)N(CCCN3CCCC3=O)C2)c1F (stereo unspecified)	i	i	i	-7	i	-1.5	nt	nt	nt	nt
